# Rows were chosen to be rich in hits. Some 2.3% of all compounds tested hit in one or more screens of this group.
# ADAM10 inh: ADAM10 inhibition, QFRET primary screen. O14672. AID 720582. 0.62% of 370,000 active. inhibition, % at 7 µM. recombinant ADAM10, EDANS/DABCYL FRET peptide cleavage, 3 h;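 active means inhibition above a per-campaign cutoff equal to the mean of compounds falling between control-based bounds plus 3 SD, cut at about 20% in these data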;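 further: 0% = DMSO wells while the 100% control is not disclosed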
# PLC-gamma1 inh: PLC-gamma1 (human) inhibition, primary screen; P19174; purified PLC-gamma1, fluorogenic substrate, fluorescence; inhibition, % at 12.2 µM; 0.84% of 370,000 active; in the data active means inhibition above about 9.5%
# DDE Tn6 FP inh: disrupts Tn6 cyclic peptide binding to fibrin D-Dimer-E complex; inhibition, % at 8.3 µM; P02675; 0.21% of 370,000 active; Fibrin DD(E) TRITC-Tn6 fluorescence polarization displacement; AID 720509;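 active means inhibition above a per-campaign cutoff: mean of compounds within control limits plus 3 SD, cut at about 15% in these data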;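 further: 0% = median of all compound wells on the plate and 100% = blocking peptide control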
# Target sequence (P02675 whole entry, looked up): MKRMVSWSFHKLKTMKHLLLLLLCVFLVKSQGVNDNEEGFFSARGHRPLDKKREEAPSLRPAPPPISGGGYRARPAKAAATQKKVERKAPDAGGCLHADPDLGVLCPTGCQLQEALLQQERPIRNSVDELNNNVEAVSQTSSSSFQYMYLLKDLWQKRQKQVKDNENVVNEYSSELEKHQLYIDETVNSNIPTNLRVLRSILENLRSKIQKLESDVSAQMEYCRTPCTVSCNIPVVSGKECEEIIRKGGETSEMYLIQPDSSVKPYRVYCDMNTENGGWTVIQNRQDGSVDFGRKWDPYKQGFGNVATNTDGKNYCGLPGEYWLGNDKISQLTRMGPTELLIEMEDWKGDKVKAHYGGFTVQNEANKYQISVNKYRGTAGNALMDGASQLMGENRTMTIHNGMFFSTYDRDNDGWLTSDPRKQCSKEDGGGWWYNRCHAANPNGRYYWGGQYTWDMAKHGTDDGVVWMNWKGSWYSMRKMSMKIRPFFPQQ
# DDE Tn7 FP inh: disrupts Tn7 cyclic peptide binding to fibrin D-Dimer-E complex. inhibition, % at 8.3 µM. P02675. FP displacement of FITC-Tn7 peptide from fibrin DD(E); 0% = median of compound wells per plate. 0.13% of 370,000 active;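 active means inhibition above the mean of compounds falling within the control limits plus 3 SD of them, cut at about 14% in these data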;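 further: 0% = plate median of compound wells and 100% = 10 µM Aha-Tn7 peptide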
#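 Assay system: human fibrin DD(E). Input: DD(E) 2 µM final. Medium: Tris buffer with calcium and detergent, pH 7.8. Compound dosing: single point at 8.3 µM. Timing: 10 min plus 3 h, room temperature. Technique: fluorescence polarization of the labelled Tn7 tracer. Read-out: percent inhibition. Replicates: singlicate testing.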
# ADAM17 inh: inhibits human ADAM17. P78536. recombinant ADAM17, EDANS/DABCYL FRET peptide cleavage. inhibition, % at 6.95 µM. 0.83% of 370,000 active. AID 720648;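 active means inhibition above the mean of compounds lying between control limits plus 3 SD, set per campaign, cut at about 8.5% in these data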;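 further: 0% = DMSO-only wells as the low control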
# PLC-beta3 inh: inhibitors of human phospholipase C beta3; Purified PLC-beta3, fluorogenic substrate, fluorescence; inhibition, % at 12.2 µM; 0.18% of 370,000 active; in the data active means inhibition above about 11%;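 further: 0% = median of compound wells on plate and 100% = full blocker control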
# Tn7 DDE conf: DD(E)-Tn7 binding inhibition, FP confirmation; AID 720628; 5% of 460 active; FP displacement of TRITC-Tn7 peptide from DD(E); 0% set at plate's compound-well median; shares compounds with DDE Tn7 FP inh; inhibition, % at 8.3 µM;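 active means inhibition above the campaign cutoff, the mean of compounds within control limits plus 3 SD, cut at about 14% in these data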;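 further: 100% = median FP of high control wells holding Aha-Tn7 inhibitor peptide; displacers lower polarization since freed probe rises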
# DDE Tn7 FP ctr: counter-screen for inhibitors of Tn7 peptide binding to fibrin DD(E); shares compounds with DDE Tn7 FP inh; TRITC-Tn7 probe displacement, fluorescence polarization; inhibition, % at 8.3 µM; 3% of 460 active; AID 720633;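 active means inhibition above the cutoff, the mean of compounds lying between the control bounds plus 3 SD of those compounds, cut at about 17% in these data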;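 further: 0% = median of compound sample wells and 100% = excess unlabeled Aha-Tn7 peptide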
# DDE Tn6 FP ctr: counter-screen for inhibitors of Tn6 peptide binding to fibrin DD(E) | shares compounds with DDE Tn6 FP inh | TRITC-Tn6 fluorescence polarization displacement; 0% = median of compound wells, not DMSO | 2% of 680 active | inhibition, % at 8.3 µM;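 active means inhibition above the mean of test compounds lying between the control limits plus 3 SD of those, cut at about 14% in these data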;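 further: 0% = median of compound wells and 100% = wells with Aha-Tn7 blocking peptide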
# DDE Tn6 confirm: DD(E)-Tn6 binding inhibition, FP confirmation; 10% of 680 active; shares compounds with DDE Tn6 FP inh; FP displacement of TRITC-Tn6 peptide from DD(E); 0% = per-plate median of test wells; AID 720631; inhibition, % at 8.3 µM;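 active means inhibition above the mean of compounds lying within the control limits plus 3 SD, cut at about 16% in these data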;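 further: 100% = high control wells holding a competing inhibitor peptide at 10 µM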
# ADAM10 confirm: human ADAM10 inhibition, confirmation; inhibition, % at 6.95 µM; 1% of 2,100 active; ADAM10 QFRET peptide cleavage, EDANS fluorescence; shares compounds with ADAM10 inh;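 active means inhibition above about 20% chosen separately for each screening run, limit read from the data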;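 further: 0% = DMSO wells and 100% = marimastat wells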
# ADAM17 ctr: inhibits human ADAM17 in ADAM10 exosite counter-screen; shares compounds with ADAM10 inh; ADAM17 QFRET peptide cleavage, EDANS fluorescence; inhibition, % at 6.95 µM; 0.5% of 2,100 active;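 active means mean triplicate inhibition above the solvent-only control wells' mean plus 3 SD, cut at about 12% in these data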;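 further: 0% = DMSO wells and 100% = marimastat wells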
# * = called active by the depositor; i = inactive; . = not tested or not shown; + = active, no number.
SMILES,ADAM10 inh,PLC-gamma1 inh,DDE Tn6 FP inh,DDE Tn7 FP inh,ADAM17 inh,PLC-beta3 inh,ADAM10 confirm,ADAM17 ctr,others
C[C@]12CCC3C(CC[C@H]4C[C@H](O)CC[C@]34C)C1C[C@H](O)[C@@H]2O (stereo partly drawn),-0.8,6.0,-2.1,-1.3,0.5,-5.0,.,.,
O=c1[nH]c2ccccc2n1C1CCN(C(c2ccccc2OC(F)(F)F)c2nnnn2-c2ccc3c(c2)OCCO3)CC1 (stereo not drawn),33.5*,-1.9,1.1,-0.5,15.4*,-3.8,11.4,2.4,
c1ccc2[nH]c(CCN3CCCCC3)nc2c1,-11.5,-1.3,-8.7,-0.2,-2.9,-1.0,.,.,
O=[N+]([O-])c1ccc(N2CCCCCC2)c2nonc12,7.2,-172.7,84.7*,-4.7,2.6,-229.7,.,.,DDE Tn6 FP ctr=-17.3;DDE Tn6 confirm=65.6*
C[C@@H]1CNCCN1c1ccc(N2CC[C@@H](O)C2)c(C#N)c1,-41.6,-15.9,2.0,2.8,-7.4,-22.7,.,.,
OCCN1C2CCC1CC(O)(c1ccc(F)cc1)C2 (stereo not drawn),-1.6,6.5,3.1,-2.0,-2.2,5.4,.,.,
COC(=O)C1=C(c2ccc(-c3ccccc3)c(F)c2)C[C@@H]2CC[C@H]1N2C(=O)NCCO,6.8,4.9,4.2,-5.0,0.8,4.9,.,.,
O=c1[nH]c2ccccc2n1C1CCN(C(c2cc3ccccc3o2)c2nnnn2Cc2ccccc2)CC1 (stereo not drawn),23.4*,0.6,3.5,-0.5,8.1,0.4,10.3,3.0,
COc1cccc(C(c2nnnn2-c2ccc3c(c2)OCCO3)N2CCC(n3c(=O)[nH]c4ccccc43)CC2)c1OC (stereo not drawn),20.5*,2.1,-0.8,2.6,4.3,-1.1,7.5,1.4,
CCNC(=O)C1OC(n2cnc3c(N)ncnc32)C(O)C1O (stereo not drawn),-7.0,0.4,15.6*,7.9,-7.2,2.3,.,.,DDE Tn6 FP ctr=-6.5;DDE Tn6 confirm=-10.3
COC(=O)C1=C(c2cc3ccccc3s2)C[C@@H]2CC[C@H]1N2C(=O)NCC1CC1,0.8,2.8,-12.3,4.8,-0.7,1.3,.,.,
C[n+]1c(-c2ccccc2)c2cc(N)ccc2c2ccc(N)cc21,-10.5,-137.4,49.1*,21.7*,-2.4,-186.7,.,.,Tn7 DDE conf=5.2;DDE Tn7 FP ctr=124.4*;DDE Tn6 FP ctr=5.2;DDE Tn6 confirm=124.4*
CC1C2Cc3ccc(O)cc3C1(C)CCN2CC1CC1 (stereo not drawn),-7.9,3.1,2.7,-0.3,0.0,3.6,.,.,
COc1ccc(C(c2nnnn2-c2c(C)cccc2C)N2CCC(n3c(=O)[nH]c4ccccc43)CC2)cc1 (stereo not drawn),22.6*,3.7,-2.5,3.9,9.7*,-1.7,6.2,2.4,
O=[N+]([O-])c1ccc(NCc2ccccc2)c2nonc12,-1.1,-237.7,21.3*,61.1*,-3.1,-268.4,.,.,Tn7 DDE conf=46.2*;DDE Tn7 FP ctr=27.1*;DDE Tn6 FP ctr=46.2*;DDE Tn6 confirm=27.1*
Cc1nc2ccccc2c(=O)n1-c1cc([N+](=O)[O-])cc([N+](=O)[O-])c1,11.4,3.5,-6.9,-2.0,-0.6,-2.0,.,.,
COC(=O)C1=C(c2ccc(OC)c(OC)c2)C[C@@H]2CC[C@H]1N2C(=O)NCCOc1ccccc1Cl,-2.5,-1.9,4.5,-5.7,-3.4,-1.9,.,.,
COc1cccc2c1C(=O)c1c(O)c3c(c(O)c1C2=O)CC(O)(C(C)=NO)CC3OC1CC(N)C(O)C(C)O1 (stereo not drawn),-12.0,-88.5,+,20.8*,-5.1,-107.1,.,.,Tn7 DDE conf=-17.6;DDE Tn7 FP ctr=93.2*;DDE Tn6 FP ctr=-17.6;DDE Tn6 confirm=93.2*
O=c1cc(C(F)(F)F)c2cc3c4c(c2o1)CCCN4CCC3,-34.6,-319.1,12.7,32.9*,-14.8,-370.5,.,.,Tn7 DDE conf=4.1;DDE Tn7 FP ctr=10.4
Cc1ccc(NP(=O)(Oc2ccccc2F)Oc2ccccc2F)cc1,21.3*,1.8,-8.9,0.3,3.0,5.3,0.9,0.5,
Cc1ccc(C(=O)C2(C)N(O)C(C)C(c3cccs3)=[N+]2[O-])cc1 (stereo not drawn),-1.4,0.0,-1.3,6.8,-1.1,1.9,.,.,
O=C(NCCN1CCCCC1)c1ccc(Cl)nc1Cl,2.7,-4.1,0.9,2.4,-5.3,-3.4,.,.,
COc1ccc2nc(-c3ccc(CN4CCC(n5c(=O)[nH]c6cc(Cl)ccc65)CC4)cc3)c(-c3ccccc3)nc2c1,-110.7,-57.6,-4.6,3.7,-24.8,-57.5,.,.,
Cc1nc2ccc(Br)cc2c(=O)n1-c1ccc([N+](=O)[O-])c(C(F)(F)F)c1,23.5*,6.5,-6.4,3.1,4.7,-40.4,0.5,0.0,
CCOC(=O)CNC(=O)N1Cc2cc(N3CCOCC3)ccc2-n2nncc2C1,-3.0,0.5,8.3,4.5,-3.2,0.4,.,.,
CCC(=Nc1cc(OC)ccc1OC)c1c(O)[nH]c(=O)[nH]c1=O,20.9*,4.2,-6.8,-3.5,0.6,-2.9,1.6,-0.5,
O=c1[nH]c2ccccc2n1C1CCN(C(c2cccs2)c2nnnn2-c2ccc3c(c2)OCCO3)CC1 (stereo not drawn),19.9*,-0.9,-10.8,-11.6,6.9,1.2,7.8,1.6,
C=CCN1CC[C@]23c4c5ccc(O)c4OC2C(=O)CC[C@@]3(O)[C@H]1C5 (stereo partly drawn),-4.8,2.4,10.3,-8.1,-1.4,-0.7,.,.,
CC1CC2(C)C(CCC3C2CCC2(C)C(OP(=O)(N4CC4)N4CC4)CCC32)CC1=O (stereo not drawn),-13.1,-0.6,3.3,-0.7,-7.6,-3.3,.,.,
Nc1ccc2ccc3cccc[n+]3c2c1,-52.8,i,5.4,69.7*,-22.2,i,.,.,Tn7 DDE conf=24.8*;DDE Tn7 FP ctr=-11.1
